In brackets after ≈: the same amount, converted by molar mass. Activity calls are given as the source filed them. The rule behind the calls is not given here.
Tests used:
Staphylococcus aureus [1] = assay: Inhibition of Staphylococcus aureus MurF using D-Ala-D-Ala/UMtri-L-Lys as substrate assessed as residual activity at 100 uM after 15 mins by Malachite green method
Method in brief: (§1)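 S. aureus MurF, purified, assayed in 50 mM Hepes pH 8.0 with 20 mM MgCl2 and 0.005% Triton X-114, with D-Ala-D-Ala, UMtri-L-Lys and ATP. Compound was in DMSO (5% v/v final). After 15 min at 37 °C, Biomol reagent was added and A650 was read 5 min later. Duplicates were run. Residual activity was relative to 5% DMSO controls. IC50 was read as 50% residual activity across seven concentrations.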

Staphylococcus aureus [2] = assay: Antimicrobial activity against Staphylococcus aureus SH1000 by broth microdilution method; format: functional, organism-based
Method in brief: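 MIC by broth microdilution in Mueller-Hinton broth following CLSI guidelines.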

Escherichia coli [3] = assay: Inhibition of Escherichia coli MurF using D-Ala-D-Ala/UMtri-mDAP as substrate assessed as residual activity at 100 uM after 15 mins by Malachite green method
Method in brief: (§2)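 Purified E. coli MurF in 50 mM Hepes pH 8.0, 50 mM MgCl2, 0.005% Triton X-114, with D-Ala-D-Ala, UMtri-mDAP and ATP. Compound was added in DMSO (final 5% v/v). Mixtures were incubated 15 min at 37 °C, quenched with Biomol reagent, and absorbance was read at 650 nm after 5 min. Runs were in duplicate. Residual activity was taken versus DMSO-only controls. IC50 came from residual activity at seven concentrations.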

Escherichia coli [4] = assay: Antimicrobial activity against Escherichia coli AB734 by broth microdilution method; format: functional, organism-based
Method in brief: (§3)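 Broth microdilution MIC per CLSI guidelines in Mueller-Hinton broth. E. coli 1411 and AB734 were also tested with added polymyxin B nonapeptide to permeabilise the outer membrane.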

Streptococcus pneumoniae [5] = assay: Inhibition of Streptococcus pneumoniae MurF using D-Ala-D-Ala/UMtri-L-Lys as substrate assessed as residual activity at 100 uM after 15 mins by Malachite green method
Method in brief: (§4)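 Purified S. pneumoniae MurF in 50 mM Hepes pH 8.0, 50 mM MgCl2, 0.005% Triton X-114, with D-Ala-D-Ala, UMtri-L-Lys and ATP. Compound was added in DMSO (5% v/v final). Reactions ran 15 min at 37 °C, were stopped with Biomol malachite green reagent, and A650 was measured after 5 min. Runs were in duplicate. Residual activity was versus DMSO controls. IC50 was from seven concentrations.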

Streptococcus pneumoniae [6] = assay: Antimicrobial activity against Streptococcus pneumoniae R6 by broth microdilution method; format: functional
Method in brief: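 MIC by CLSI broth microdilution in Mueller-Hinton broth supplemented with 5% (v/v) lysed horse blood.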

Escherichia coli [7] = assay: Antimicrobial activity against Escherichia coli 1411 by broth microdilution method; format: functional, organism-based; method in brief: as §3
[8] = Inhibition of Streptococcus pneumoniae MurF using D-Ala-D-Ala/UMtri-L-Lys as substrate after 15 mins by Malachite green method; method in brief: as §4
[9] = Inhibition of Streptococcus pneumoniae MurF
[10] = Inhibition of Escherichia coli MurF using D-Ala-D-Ala/UMtri-mDAP as substrate after 15 mins by Malachite green method; method in brief: as §2
[11] = Inhibition of Staphylococcus aureus MurF using D-Ala-D-Ala/UMtri-L-Lys as substrate after 15 mins by Malachite green method; method in brief: as §1

| Structure (SMILES) | Activity (Staphylococcus aureus [1]) | Activity (Staphylococcus aureus [2]) | Activity (Escherichia coli [3]) | Activity (Escherichia coli [4]) | Activity (Streptococcus pneumoniae [5]) | MIC (Streptococcus pneumoniae [6]) | Activity (Escherichia coli [7]) | IC50 [8] | IC50 [9] | IC50 [10] | IC50 [11] |
| --- | --- | --- | --- | --- | --- | --- | --- | --- | --- | --- | --- |
| N#Cc1c(NC(=O)c2cc(S(=O)(=O)N3CCOCC3)c(Cl)cc2Cl)sc2c1CCN(c1ccc([N+](=O)[O-])cc1)C2 | 83% | inactive | 74% | inactive | 80% | > 128 µg/mL | inactive |  |  |  |  |
| N#Cc1c(NC(=O)c2cc(S(=O)(=O)N3CCOCC3)c(Cl)cc2Cl)sc2c1CCCC2 | 107% |  | 100% |  |  | 64 µg/mL (≈ 128 µM) |  | 4 µM | 1 µM |  |  |
| N#Cc1c(NC(=O)c2cc(S(=O)(=O)N3CCNC(=O)C3)c(Cl)cc2Cl)sc2c1CCCC2 | 95% | inactive | 91% | inactive | 89% |  | inactive |  |  |  |  |
| CC1CCN(S(=O)(=O)c2cc(C(=O)Nc3sc4c(c3C#N)CCCC4)c(Cl)cc2Cl)CC1 | 80% | inactive | 87% | inactive | 90% |  | inactive |  |  |  |  |
| N#Cc1ccc(N2CCc3c(sc(NC(=O)c4cc(S(=O)(=O)N5CCOCC5)c(Cl)cc4Cl)c3C#N)C2)cc1 | 85% | inactive | 95% | inactive | 63% | > 128 µg/mL | inactive |  |  |  |  |
| N#Cc1c(NC(=O)c2cc(S(=O)(=O)N3CCSCC3)c(Cl)cc2Cl)sc2c1CCCC2 | 95% | inactive | 91% | inactive | 42% | > 128 µg/mL | inactive |  |  |  |  |
| N#Cc1c(NC(=O)c2cc(S(=O)(=O)N3CCOCC3)c(Cl)cc2Cl)sc2c1CCN(Cc1cccc(C(=O)O)c1)C2 |  | inactive |  | inactive |  | > 128 µg/mL | inactive | 2.55 µM |  | 67 µM | 118 µM |
| N#Cc1c(NC(=O)c2cc(S(=O)(=O)N3CCOCC3)c(Cl)cc2Cl)sc2c1CCN(Cc1ccc(F)cc1)C2 |  | inactive |  | inactive |  | > 128 µg/mL | inactive | 0.98 µM |  | 100 µM | 79 µM |
| N#Cc1c(NC(=O)c2cc(S(=O)(=O)N3CCOCC3)c(Cl)cc2Cl)sc2c1CCN(Cc1ccc(O)c(C(=O)O)c1)C2 |  | inactive |  | inactive |  | > 128 µg/mL | inactive | 1.41 µM |  | 106 µM | 132 µM |
| N#Cc1c(NC(=O)c2cc(S(=O)(=O)N3CCOCC3)c(Cl)cc2Cl)sc2c1CCN(Cc1ccccc1)C2 |  | inactive |  | inactive |  | > 128 µg/mL | inactive | 0.64 µM |  | 109 µM | 80 µM |
| CCOC(=O)c1ccc(N2CCc3c(sc(NC(=O)c4cc(S(=O)(=O)N5CCOCC5)c(Cl)cc4Cl)c3C#N)C2)cc1 | 79% | inactive | 98% | inactive | 80% | > 128 µg/mL | inactive |  |  |  |  |
| N#Cc1c(NC(=O)c2cc(S(=O)(=O)N3CCOCC3)c(Cl)cc2Cl)sc2c1CC[C@@H](c1ccc(O)cc1)C2 |  |  |  |  |  |  |  |  | 0.022 µM |  |  |
| CCOC(=O)C1CCN(S(=O)(=O)c2cc(C(=O)Nc3sc4c(c3C#N)CCCC4)c(Cl)cc2Cl)CC1 | 100% | inactive | 95% | inactive | 100% |  | inactive |  |  |  |  |
| N#Cc1ccc(CN2CCc3c(sc(NC(=O)c4cc(S(=O)(=O)N5CCOCC5)c(Cl)cc4Cl)c3C#N)C2)cc1 |  | inactive |  | inactive |  | > 128 µg/mL | inactive | 1.36 µM |  | 62 µM | 80 µM |
| N#Cc1cccc(CN2CCc3c(sc(NC(=O)c4cc(S(=O)(=O)N5CCOCC5)c(Cl)cc4Cl)c3C#N)C2)c1 |  | inactive |  | inactive |  | > 128 µg/mL | inactive | 1.17 µM |  | 99 µM | 90 µM |
| N#Cc1c(NC(=O)c2cc(S(=O)(=O)N3CCOCC3)c(Cl)cc2Cl)sc2c1CCN(Cc1ccc(C(=O)O)cc1)C2 |  | inactive |  | inactive |  | > 128 µg/mL | inactive | 0.86 µM |  | 118 µM | 110 µM |
| COc1cc(CN2CCc3c(sc(NC(=O)c4cc(S(=O)(=O)N5CCOCC5)c(Cl)cc4Cl)c3C#N)C2)cc(OC)c1O |  | inactive |  | inactive |  | 16 µg/mL (≈ 24 µM) | inactive | 48 µM |  | 78 µM | 84 µM |
| N#Cc1c(NC(=O)c2cc(S(=O)(=O)N3CCSC3)c(Cl)cc2Cl)sc2c1CCCC2 | 85% | inactive | 104% | inactive | 66% | > 128 µg/mL | inactive |  |  |  |  |
